Screening results deposited in PubChem by several laboratories.
hK5 inh = blocks human kallikrein 5 protease activity. Q9Y337. recombinant hK5, fluorogenic AMC substrate cleavage. AID 873. inhibition, % at 5 µM. 0.59% of 210,000 active;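 active means inhibition of 40% or more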
FXIIa inh = inhibitors of human coagulation factor XIIa | inhibition, % at 5 µM | P00748 | 0.3% of 220,000 active | AID 800 | purified FXIIa, Boc-QGR-AMC fluorogenic substrate, 2 h; in the data active means inhibition above about 40%
Target sequence (P00748 20-372 limits assumed): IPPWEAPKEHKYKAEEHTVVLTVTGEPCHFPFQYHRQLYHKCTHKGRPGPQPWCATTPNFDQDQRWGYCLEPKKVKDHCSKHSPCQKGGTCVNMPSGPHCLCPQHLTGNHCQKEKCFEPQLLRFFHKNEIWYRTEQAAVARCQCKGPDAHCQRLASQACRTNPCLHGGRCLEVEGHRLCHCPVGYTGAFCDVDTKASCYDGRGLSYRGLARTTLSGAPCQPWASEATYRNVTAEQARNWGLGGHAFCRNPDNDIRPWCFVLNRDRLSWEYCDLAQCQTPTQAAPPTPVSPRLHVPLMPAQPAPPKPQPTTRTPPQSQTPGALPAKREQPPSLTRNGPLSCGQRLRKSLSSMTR
Target sequence (P00748 373-615 limits assumed): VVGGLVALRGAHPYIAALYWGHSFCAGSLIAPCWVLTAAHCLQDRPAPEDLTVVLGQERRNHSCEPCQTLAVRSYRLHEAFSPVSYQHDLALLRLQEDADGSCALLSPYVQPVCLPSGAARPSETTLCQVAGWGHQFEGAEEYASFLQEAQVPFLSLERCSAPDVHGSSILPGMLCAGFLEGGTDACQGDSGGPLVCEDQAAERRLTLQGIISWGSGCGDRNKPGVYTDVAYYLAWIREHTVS
thrombin 1536 = inhibitors of human thrombin; P00734; inhibition, % at 5 µM; 0.26% of 220,000 active; alpha-thrombin, Boc-VPR-AMC fluorogenic substrate cleavage; AID 1046;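 active means inhibition at or above 40%; inactive means inhibition below 40%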
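Assay system: human alpha-thrombin enzyme. Reagent: Boc-VPR-AMC substrate, 15 µM final. Compound dosing: one concentration per compound, 5 µM, with 0.2% DMSO. Incubation: room-temperature reaction. Technique: AMC fluorescence, 355/460 nm. Measure: % inhibition relative to enzyme controls and enzyme-free blanks.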
Tb hexokinase = T. brucei hexokinase 1 inhibition. recombinant TbHK1, G6PDH-coupled NADH A340. inhibition, % at 10 µM. 0.11% of 220,000 active;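 active means inhibition of 50% or more in the single-dose primary screen; inactive means inhibition below 50%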
FXIa inh = inhibitors of human coagulation factor XIa. purified FXIa, Boc-Glu-Ala-Arg-AMC fluorogenic substrate. inhibition, % at 5 µM. AID 798. P03951. 0.14% of 220,000 active;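 active means inhibition of at least 40%; inactive means inhibition below 40%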;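 further: fluorescence of freed AMC excited at 355 nm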
Each line names hits and unclear results; the compound was inactive in the other large screens. This is a sample that favours compounds with a hit; in the whole collection about 1.1% have one here.

O=C(COC(=O)c1cccs1)c1ccccc1	none
CSc1ccccc1Sc1cc(C(=O)O)c2ccccc2n1	none
O=C(c1c(F)cccc1F)N1CCN(c2ccccc2F)CC1	none
Cc1cc(C(=O)Cn2ncc(Cl)c(Cl)c2=O)c(C)n1CC(F)(F)F	hK5 inh 72
O=C(N/N=C/c1ccc(OCc2ccccc2)cc1)c1ccncc1	none
O=S(=O)(c1ccc(S(=O)(=O)N2CCCC2)cc1)N1CCCCCC1	FXIIa inh 44
Cc1ccccc1NC(=O)CSc1nc2ccccc2o1	hK5 inh 51
CNC(=S)N1CCC(NC(=O)c2ccco2)CC1	FXIa inh 44
O=C(O)/C=C/C(=O)N1CCN(C(c2ccccc2)c2ccccc2)CC1	none
S=c1[nH]nc(-c2ccccc2)n1CC1CCCO1 (centres undefined)	none
CC(C)(C)C(=O)COC(=O)CNC(=O)c1ccc(Oc2ccccc2)cc1	hK5 inh 44
Cc1ccc(C)c(SCC(=O)OCC(=O)Nc2ccc(S(=O)(=O)N3CCOCC3)cc2)c1	thrombin 1536 50
COc1ccc(NC(=O)Cc2ccccc2F)cn1	thrombin 1536 49.8
Cc1ccc(COc2coc(CO)cc2=O)cc1	none
CCOC(=O)N1CCN(C(=O)c2oc3ccc(S(=O)(=O)N4CCOCC4)cc3c2C)CC1	thrombin 1536 40
COc1ccc(OCC(=O)Nc2ccc(NC(=O)c3cccs3)c(OC)c2)cc1	none
CCOC(=O)C1C(C(=O)Nc2cccc(C(F)(F)F)c2)C1C(=O)NC(C)C (centres undefined)	hK5 inh 53
CCN(CCNS(=O)(=O)c1ccc2c(c1)oc(=O)n2C)c1ccccc1	hK5 inh 42
CCN(CC)C(=O)c1ccc(NS(=O)(=O)c2ccccc2)cc1	none
COc1ccc(/C=C/C(=O)OCC(=O)Nc2ccc(N3CCOCC3)cc2)cc1	hK5 inh 82
COc1ccc(/C=N/NC(=O)CCn2cnc3ccccc32)cc1	hK5 inh 41, FXIIa inh 40, FXIa inh 41
O=C(N/N=C/c1ccccn1)NC12CC3CC(CC(C3)C1)C2	none
Cn1cc(C=O)c2cc(F)ccc21	none
O=C(Cn1c(-c2cscn2)nc2ccccc21)Nc1ccccc1F	hK5 inh 42
Cc1cc(N2C(=O)CC(Cc3ccc(Cl)cc3)C2=O)no1 (centres undefined)	hK5 inh 40
Cc1ccc(C(=O)COC(=O)c2cc(=O)[nH]c3ccccc23)cc1C	none
CC(C)(CO)N=Cc1c(O)[nH]c2ccccc12	hK5 inh 48
COc1ccc(N=NC2=C(O)CC(C)(C)CC2=O)cc1	none
O=C(CSc1cccc(C(F)(F)F)c1)NCc1ccccc1	none
Cn1nc(C(F)(F)F)c(-c2ccccc2)c1NC(=O)CCC(=O)O	hK5 inh 43
O=C(N/N=C/c1ccc2c(c1)OCO2)C1COc2ccccc2O1 (centres undefined)	hK5 inh 45.9
COc1ccc(-c2coc3cc(O)ccc3c2=O)cc1OC	hK5 inh 43.0
COc1cc(NC(=O)c2cccs2)c(OC)cc1NC(=O)CCC(=O)Nc1ccc2ncccc2c1	hK5 inh 54
O=C(CC(Nc1ccc(F)cc1)C(=O)O)c1ccccc1 (centres undefined)	hK5 inh 51.8
CCCNC(=S)N1CC2(C)CN(C(=O)C(=O)OCC)CC(C)(C1)C2=O	none
Cn1ncc([N+](=O)[O-])c1C(=O)Nc1ccc(-c2nc3ccccc3o2)cc1	none
CC(C)(C)NC(=O)CN1CCN(C(=O)CCl)CC1	none (no result: hK5 inh)
N#Cc1c(-c2cccs2)nc(SCC(=O)c2cccs2)[nH]c1=O	hK5 inh 71
O=C(CSc1nc(O)c(C2CCCCC2)c(=O)[nH]1)NCC1CCCO1 (centres undefined)	none
COc1ccc(CC(=O)Nc2ccccc2N2CCCCC2)cc1OC	hK5 inh 111.9
CCOC(=O)c1c(NC(=O)COC(=O)Cn2cnc3ccccc32)sc(C)c1C	none
O=C1c2cccc3cccc(c23)C(=O)N1c1ccncc1	none
Cc1nn2c(-c3ccncc3)ccnc2c1Br	none
Cc1ccc(NC(=O)COC(=O)CCc2ccc(S(=O)(=O)N3CCOCC3)cc2)cc1C	none
CC(C)N=Cc1c(O)[nH]c2ccccc12	FXIIa inh 46
CC(=O)N1CCC(N2CCN(c3ccccc3F)CC2)CC1	FXIIa inh 60
O=C(Nc1sc2c(c1C(=O)NCC1CCCO1)CCCC2)c1cccs1 (centres undefined)	hK5 inh 54.2
CC(=O)Nc1cc2c(cc1C(=O)c1ccccc1)OCCO2	hK5 inh 49
c1cc2c(cc1C1CCCCC1)c1c3n2CCCNC3CCC1 (centres undefined)	none
Cc1nc(=O)c(-c2ccccc2)c(C)n1CC1CCCO1 (centres undefined)	hK5 inh 74.0
CCOC(=O)c1c(N)nn(C(=O)C(C)C)c1-c1ccc(OC)cc1	none
COc1cccc(/C=C/C(=O)OCC(=O)NCCc2ccccc2)c1	none
COCCNC(=O)CSc1nc2ccc(N3CCOCC3)cc2c(=O)n1Cc1ccc(OC)cc1	hK5 inh 103.1
COc1ccc(Br)cc1/C=N/NC(=O)CN1CCN(Cc2ccccc2)CC1	hK5 inh 41
Cc1ccc(/C=N/c2sc3c(c2C#N)CCCCC3)o1	none
N#Cc1cnn(-c2ccccc2)c1NC(=O)CN1CCN(c2ccccc2)CC1	none
CCCOC(=O)c1ccc(Oc2cn[nH]c2-c2ccc(OCC(=O)NN)cc2O)cc1	hK5 inh 41.0, FXIa inh 43.5
CS(=O)(=O)N(Cc1ccc(C(=O)NC2CCCCC2O)cc1)c1ccccc1 (centres undefined)	none
COc1cc2[nH]c(=S)n(CCN3CCOCC3)c(=O)c2cc1OC	hK5 inh 104
CCCCCc1ccc(OCCCC[n+]2ccc(C)cc2)c(CCCCC)c1	hK5 inh 40.4
Cn1nccc1C(=O)Oc1ccc(/C=N/NC(=O)c2ccccc2O)cc1	none
COc1cccc(C(=O)Nc2sc3c(c2C#N)CCN(C(C)=O)C3)c1	hK5 inh 42
C#CCOCCOCCOCCNc1nc(N2CCN(C(=O)Cn3cc(CC(C)O)nn3)CC2)nc(N2CCN(C(=O)[C@H](C)n3cc(CCCN=C(N)N)nn3)CC2)n1 (some centres undefined)	thrombin 1536 40.1
COc1ccc(CC(=O)N2CCC(Nc3nc4ccccc4n3Cc3ccc(F)cc3)CC2)cc1	hK5 inh 60
O=C(CN1CCOCC1)NN1CC(=O)N(c2ccc(Cl)cc2)CC1=O	none
O=C(NC(=S)NNS(=O)(=O)c1ccccc1)c1cccnc1	none
CCn1cc(C(=O)NCc2cccnc2)c(=O)c2cc(F)c(N3CCN(C(=O)c4ccco4)CC3)cc21	FXIIa inh 41.3
CC(c1ccc(F)cc1)n1c(-c2cccs2)n[nH]c1=S (centres undefined)	hK5 inh 71 (no result: FXIIa inh)
O=C(c1ccco1)N1C(=O)c2cccc3cccc1c23	none
Nc1sc2c([n+]1CCCS(=O)(=O)[O-])CCCC2	none
